≈ marks a conversion by molar mass, not a printed value. Calls of active or inactive are those of the source. The calls are words filed in the database; no cut-off is given here.
Legend:
[1] = test system: Mycolicibacterium smegmatis; test: Antimycobacterial activity against Mycobacterium smegmatis MC2 155 assessed as inhibition of bacterial growth measured after 2 days by resazurin dye based analysis; format: functional; conditions: MC2 155, 48 h, time 2 day
Method in brief: (§1)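 Strains grown in 7H9 broth with 0.2% glycerol, 10% OADC and 0.05% Tween-80. Inoculum was about 5 × 10^5 CFU/mL, checked by plating on 7H10/OADC agar to be 3–8 × 10^5. Read at 2 days for M. smegmatis and 7 days for M. tuberculosis H37Ra, M. bovis and M. avium. Resazurin 30 μg/mL was then added for one further day. Values are averages of at least two experiments.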

[2] = test system: Enterococcus faecalis; test: Antibacterial activity against vancomycin-resistant Enterococcus faecalis ATCC 51299 assessed as inhibition of bacterial growth by Mueller-Hinton broth based assay; format: functional
[3] = test system: Enterococcus faecium; test: Antibacterial activity against vancomycin-resistant Enterococcus faecium ATCC 700221 assessed as inhibition of bacterial growth by Mueller-Hinton broth based assay; format: functional
[4] = test system: Staphylococcus aureus; test: Antibacterial activity against Staphylococcus aureus ATCC 33591 assessed as reduction in bacterial growth by Mueller-Hinton broth based assay; format: functional
Method in brief: (§2)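 Broth MIC by standard procedure in Mueller-Hinton broth, for both B. subtilis 168 and S. aureus ATCC 33591.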

[5] = test system: Bacillus subtilis; test: Antibacterial activity against Bacillus subtilis 168 assessed as reduction in bacterial growth by Mueller-Hinton broth based assay; format: functional; method in brief: as §2
[6] = Cytotoxicity against HEK293 cells assessed as inhibition of cell growth incubated for 48 hrs by Cell-Titer Glo reagent based analysis; format: toxicity; conditions: human
Method in brief: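 HEK293 cells seeded at 7500 cells/well in DMEM with 10% FBS, 2 mM glutamine and pen/strep, and left 18 h at 37 °C under 5% CO2. Compound then added at 1% final DMSO and incubated 48 h. Viability read by CellTiter-Glo luminescence and normalized to DMSO-only wells. Curves fitted by 4PL constrained to 0–1.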

[7] = Hemolytic activity in human RBC incubated for 1 hr by absorbance based analysis; format: toxicity, cell-based, Erythrocyte; conditions: red blood cells (erythrocytes)
Method in brief: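 Human K2-EDTA blood RBCs washed twice in 150 mM NaCl, resuspended in PBS pH 7.4, then diluted 1:50. Incubated with compound at 1% final DMSO for 1 h at 37 °C and pelleted at 500g for 5 min. Supernatant absorbance read at 540 nm. Controls were DMSO-only and a Triton X-100 dilution series (20% to 0.02%).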

[8] = Antimycobacterial activity against Mycobacterium avium subsp. avium ATCC 25291 assessed as inhibition of bacterial growth measured after 7 days by resazurin dye based analysis; format: functional; conditions: ATCC 25291, 168 h, time 7 day; method in brief: as §1
[9] = test system: Mycobacterium tuberculosis; test: Antimycobacterial activity against Mycobacterium tuberculosis H37Ra assessed as inhibition of bacterial growth measured after 7 days by resazurin dye based analysis; format: functional; conditions: 168 h, time 7 day; method in brief: as §1
[10] = test system: Mycolicibacterium fortuitum; test: Antimycobacterial activity against Mycobacterium fortuitum ATCC 6891 assessed as inhibition of bacterial growth measured after 2 days by resazurin dye based analysis; format: functional; conditions: ATCC 6891, 48 h, time 2 day
Method in brief: (§3)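 Cultured in 7H9 with 0.2% glycerol, 10% OADC and 0.05% Tween-80. Inoculum diluted to ~5 × 10^5 CFU/mL and confirmed at 3–8 × 10^5 by plating on 7H10 agar. Growth read at 2 days, then 30 μg/mL resazurin added for one more day. Values averaged from at least two experiments.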

[11] = test system: Mycobacteroides abscessus; test: Antimycobacterial activity against Mycobacterium abscessus ATCC 19977 assessed as inhibition of bacterial growth measured after 2 days by resazurin dye based analysis; format: functional; conditions: ATCC 19977, 48 h, time 2 day; method in brief: as §3
[12] = test system: Enterococcus faecium; test: Antibacterial activity against Vancomycin-resistant Enterococcus faecium ATCC 700221 infected in cyclophosphamide induced neutropenic thigh infection CD-1 mouse model assessed as increase in survival rate at 50 mg/kg, ip qid measured after 24 hrs post-infection; format: functional, organism-based
Method in brief: (§4)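 Female CD-1 mice, 6–10 weeks old, made neutropenic with i.p. cyclophosphamide (150 mg/kg day 4, 100 mg/kg day 1). About 1 × 10^6 CFU of E. faecium ATCC 700221, grown in BHI with vancomycin, were injected into each thigh. Dosing was i.p. at 1, 3, 5 and 20 h post-infection, in PEG400/DMSO/H₂O (45/5/50) vehicle, with vehicle controls. Mice were euthanized at 24 h.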

[13] = test system: Enterococcus faecium; test: Antibacterial activity against Vancomycin-resistant Enterococcus faecium ATCC 700221 infected in cyclophosphamide induced neutropenic thigh infection CD-1 mouse model assessed as reduction in weight loss at 50 mg/kg, ip qid measured after 24 hrs post-infection; format: functional, organism-based; method in brief: as §4

CN1C(=O)[C@@H]2NC(=O)[C@@H]3NC(=O)[C@@H](c4ccc(O)cc4)NC(=O)[C@H](NC(=O)Cc4ccc(O)cc4)Cc4c[nH]c5cc(ccc45)-c4cc3cc(c4O)Oc3ccc(cc3)C[C@H]1C(=O)N[C@@H](C(=O)NCCC[N+](C)(C)C)c1ccc(O)c(c1)Oc1ccc2cc1
MIC [1]: 0.5 µg/mL | MIC [2]: 16 µg/mL | MIC [3]: 4 µg/mL | MIC [4]: > 128 µg/mL | MIC [5]: 4 µg/mL | IC50 at 48 h [6]: > 256 µg/mL | IC50 at 1 h [7]: > 256 µg/mL

CCCCCCNC(C(=O)N[C@@H]1Cc2c[nH]c3cc(ccc23)-c2cc3cc(c2O)Oc2ccc(cc2)C[C@H]2C(=O)N[C@@H](C(=O)O)c4ccc(O)c(c4)Oc4ccc(cc4)[C@@H](NC(=O)[C@@H]3NC(=O)[C@@H](c3ccc(O)cc3)NC1=O)C(=O)N2C)c1ccc(O)cc1 (stereo not given in full)
MIC [2]: 4 µg/mL (≈ 3.32 µM) | MIC [3]: 4 µg/mL (≈ 3.32 µM) | IC50 at 48 h [6]: > 256 µg/mL | IC50 at 1 h [7]: > 256 µg/mL

CN1C(=O)[C@@H]2NC(=O)[C@@H]3NC(=O)[C@@H](c4ccc(O)cc4)NC(=O)[C@H](NC(=O)C(NC(=O)CCCCCN)c4ccc(O)cc4)Cc4c[nH]c5cc(ccc45)-c4cc3cc(c4O)Oc3ccc(cc3)C[C@H]1C(=O)N[C@@H](C(=O)O)c1ccc(O)c(c1)Oc1ccc2cc1 (stereo not given in full)
MIC [4]: 8 µg/mL (≈ 6.48 µM) | IC50 at 48 h [6]: > 256 µg/mL | IC50 at 1 h [7]: > 256 µg/mL

NNC(=O)c1ccncc1 [ISONIAZID]
MIC [1]: 4 µg/mL (≈ 29.2 µM) | MIC [8]: > 128 µg/mL | MIC [9]: 0.063 µg/mL (≈ 0.459 µM) | MIC [10]: 4 µg/mL (≈ 29.2 µM) | MIC [11]: > 128 µg/mL

CN1C(=O)[C@@H]2NC(=O)[C@@H]3NC(=O)[C@@H](c4ccc(O)cc4)NC(=O)[C@H](NC(=O)C(Nc4cccc(O)c4O)c4ccc(O)cc4)Cc4c[nH]c5cc(ccc45)-c4cc3cc(c4O)Oc3ccc(cc3)C[C@H]1C(=O)N[C@@H](C(=O)O)c1ccc(O)c(c1)Oc1ccc2cc1 (stereo not given in full)
MIC [1]: > 128 µg/mL | MIC [2]: 8 µg/mL (≈ 6.51 µM) | MIC [3]: 16 µg/mL (≈ 13 µM) | MIC [4]: 16 µg/mL (≈ 13 µM) | MIC [5]: 4 µg/mL (≈ 3.25 µM)

CN1C(=O)[C@@H]2NC(=O)[C@@H]3NC(=O)[C@@H](c4ccc(O)cc4)NC(=O)[C@H](NC(=O)C(Nc4ccc(Br)cc4)c4ccc(O)cc4)Cc4c[nH]c5cc(ccc45)-c4cc3cc(c4O)Oc3ccc(cc3)C[C@H]1C(=O)N[C@@H](C(=O)O)c1ccc(O)c(c1)Oc1ccc2cc1 (stereo not given in full)
MIC [1]: > 128 µg/mL | MIC [2]: 8 µg/mL (≈ 6.27 µM) | MIC [3]: 8 µg/mL (≈ 6.27 µM) | MIC [4]: 4 µg/mL (≈ 3.13 µM) | MIC [5]: 2 µg/mL (≈ 1.57 µM)

CN1C(=O)[C@@H]2NC(=O)[C@@H]3NC(=O)[C@@H](c4ccc(O)cc4)NC(=O)[C@H](NC(=O)C(Nc4cccc(F)c4F)c4ccc(O)cc4)Cc4c[nH]c5cc(ccc45)-c4cc3cc(c4O)Oc3ccc(cc3)C[C@H]1C(=O)N[C@@H](C(=O)O)c1ccc(O)c(c1)Oc1ccc2cc1 (stereo not given in full)
MIC [1]: > 128 µg/mL | MIC [2]: 16 µg/mL (≈ 13 µM) | MIC [3]: 16 µg/mL (≈ 13 µM) | MIC [4]: 16 µg/mL (≈ 13 µM) | MIC [5]: 8 µg/mL (≈ 6.49 µM)

CN(C)CCCNCCCNC(=O)[C@@H]1NC(=O)[C@@H]2Cc3ccc(cc3)Oc3cc4cc(c3O)-c3ccc5c(c[nH]c5c3)C[C@@H](NC(=O)Cc3ccc(O)cc3)C(=O)N[C@H](c3ccc(O)cc3)C(=O)N[C@H]4C(=O)N[C@@H](C(=O)N2C)c2ccc(cc2)Oc2cc1ccc2O
MIC [1]: 1 µg/mL (≈ 0.802 µM) | MIC [2]: 16 µg/mL (≈ 12.8 µM) | MIC [3]: 2 µg/mL (≈ 1.6 µM) | MIC [4]: > 128 µg/mL | MIC [5]: 8 µg/mL (≈ 6.41 µM)

CC(=O)NC[C@H]1CN(c2ccc(N3CCOCC3)c(F)c2)C(=O)O1
Activity [12]: Active | Activity [13]: Active

CN1C(=O)[C@@H](c2cc(Cl)c(O)c(Cl)c2)NC(=O)[C@@H]2NC(=O)[C@@H](c3cc(Cl)c(O)c(Cl)c3)NC(=O)[C@H](NC(=O)C(=O)c3cc(Cl)c(O)c(Cl)c3)Cc3c[nH]c4cc(ccc34)-c3cc2cc(c3O)Oc2ccc(cc2)C[C@H]1C(=O)N[C@@H](C(=O)O)c1ccc(O)cc1 [ISOCOMPLESTATIN]
MIC [1]: > 128 µg/mL | MIC [8]: > 64 µg/mL | MIC [9]: > 64 µg/mL | MIC [10]: > 128 µg/mL | MIC [11]: > 128 µg/mL

CN1C(=O)[C@@H]2NC(=O)[C@@H]3NC(=O)[C@@H](c4ccc(O)cc4)NC(=O)[C@H](NC(=O)C(Nc4ccc(O)c(O)c4O)c4ccc(O)cc4)Cc4c[nH]c5cc(ccc45)-c4cc3cc(c4O)Oc3ccc(cc3)C[C@H]1C(=O)N[C@@H](C(=O)O)c1ccc(O)c(c1)Oc1ccc2cc1 (stereo not given in full)
MIC [1]: > 128 µg/mL | MIC [2]: 8 µg/mL (≈ 6.42 µM) | MIC [3]: 16 µg/mL (≈ 12.8 µM) | MIC [4]: 16 µg/mL (≈ 12.8 µM) | MIC [5]: 4 µg/mL (≈ 3.21 µM)

CN1C(=O)[C@@H]2NC(=O)[C@@H]3NC(=O)[C@@H](c4ccc(O)cc4)NC(=O)[C@H](NC(=O)C(Nc4cc(C(F)(F)F)cc(C(F)(F)F)c4)c4ccc(O)cc4)Cc4c[nH]c5cc(ccc45)-c4cc3cc(c4O)Oc3ccc(cc3)C[C@H]1C(=O)N[C@@H](C(=O)O)c1ccc(O)c(c1)Oc1ccc2cc1 (stereo not given in full)
MIC [1]: > 128 µg/mL | MIC [2]: 8 µg/mL (≈ 6 µM) | MIC [3]: 8 µg/mL (≈ 6 µM) | MIC [4]: 8 µg/mL (≈ 6 µM) | MIC [5]: 8 µg/mL (≈ 6 µM)

CN1C(=O)[C@@H]2NC(=O)[C@@H]3NC(=O)[C@@H](c4ccc(O)cc4)NC(=O)[C@H](NC(=O)C(N)c4ccc(O)cc4)Cc4c[nH]c5cc(ccc45)-c4cc3cc(c4O)Oc3ccc(cc3)C[C@H]1C(=O)N[C@@H](C(=O)NCCCN)c1ccc(O)c(c1)Oc1ccc2cc1 (stereo not given in full)
MIC [2]: 4 µg/mL (≈ 3.4 µM) | MIC [3]: 1 µg/mL (≈ 0.849 µM) | IC50 at 48 h [6]: > 256 µg/mL | IC50 at 1 h [7]: > 256 µg/mL

CN1C(=O)[C@@H]2NC(=O)[C@@H]3NC(=O)[C@@H](c4ccc(O)cc4)NC(=O)[C@H](NC(=O)C(Nc4cccc(O)c4)c4ccc(O)cc4)Cc4c[nH]c5cc(ccc45)-c4cc3cc(c4O)Oc3ccc(cc3)C[C@H]1C(=O)N[C@@H](C(=O)O)c1ccc(O)c(c1)Oc1ccc2cc1 (stereo not given in full)
MIC [1]: > 128 µg/mL | MIC [2]: 4 µg/mL (≈ 3.3 µM) | MIC [3]: 4 µg/mL (≈ 3.3 µM) | MIC [4]: 4 µg/mL (≈ 3.3 µM) | MIC [5]: 0.5 µg/mL (≈ 0.412 µM)

CN1C(=O)[C@@H]2NC(=O)[C@@H]3NC(=O)[C@@H](c4ccc(O)cc4)NC(=O)[C@H](NC(=O)C(Nc4ccc(B(O)O)cc4)c4ccc(O)cc4)Cc4c[nH]c5cc(ccc45)-c4cc3cc(c4O)Oc3ccc(cc3)C[C@H]1C(=O)N[C@@H](C(=O)O)c1ccc(O)c(c1)Oc1ccc2cc1 (stereo not given in full)
MIC [1]: > 128 µg/mL | MIC [2]: 8 µg/mL (≈ 6.45 µM) | MIC [3]: 8 µg/mL (≈ 6.45 µM) | MIC [4]: 8 µg/mL (≈ 6.45 µM) | MIC [5]: 1 µg/mL (≈ 0.806 µM)

CN1C(=O)[C@@H]2NC(=O)[C@@H]3NC(=O)[C@@H](c4ccc(O)cc4)NC(=O)[C@H](NC(=O)C(Nc4ccsc4)c4ccc(O)cc4)Cc4c[nH]c5cc(ccc45)-c4cc3cc(c4O)Oc3ccc(cc3)C[C@H]1C(=O)N[C@@H](C(=O)O)c1ccc(O)c(c1)Oc1ccc2cc1 (stereo not given in full)
MIC [1]: > 128 µg/mL | MIC [2]: 4 µg/mL (≈ 3.32 µM) | MIC [3]: 8 µg/mL (≈ 6.65 µM) | MIC [4]: 4 µg/mL (≈ 3.32 µM) | MIC [5]: 1 µg/mL (≈ 0.831 µM)
